Where two headings read alike, the source gives them in different places. Blank lines part the entries; values can stand above or below the molecule they belong to.
Legend:
[1] = test system: COX-1; conditions: cited from earlier work; for IC50: read-out: IC50 COX-1 monkey
[2] = test system: COX-2; conditions: read-out: IC50 COX-2 monkey; cited from earlier work
[3] = test system: COX-2; conditions: read-out: IC50 COX-2 human; cited from earlier work
[4] = test system: COX-1; conditions: cited from earlier work
[5] = biological target: T1, COX-1 (Macaca mulatta, UniProt F6S984); assay: paired baseline/preblock PET experiments with [11C]PS13 in rhesus monkey; format: in vivo, rhesus monkey (Macaca mulatta); conditions: for peak whole-brain radioactivity of [11C]PS13 after administration of blocker: blocker i.v. before [11C]PS13: PS13 1 mg/kg, KTP-Me 3 mg/kg, MC1 0.3 mg/kg; for decline of whole-brain radioactivity from peak / radioactivity in whole brain: 45 min after injection; for whole-brain radioactivity of [11C]PS13 after administration of blocker: 45 min after radioligand, PS13 1 mg/kg, KTP-Me 3 mg/kg i.v.
T1 sequence (F6S984 25-599): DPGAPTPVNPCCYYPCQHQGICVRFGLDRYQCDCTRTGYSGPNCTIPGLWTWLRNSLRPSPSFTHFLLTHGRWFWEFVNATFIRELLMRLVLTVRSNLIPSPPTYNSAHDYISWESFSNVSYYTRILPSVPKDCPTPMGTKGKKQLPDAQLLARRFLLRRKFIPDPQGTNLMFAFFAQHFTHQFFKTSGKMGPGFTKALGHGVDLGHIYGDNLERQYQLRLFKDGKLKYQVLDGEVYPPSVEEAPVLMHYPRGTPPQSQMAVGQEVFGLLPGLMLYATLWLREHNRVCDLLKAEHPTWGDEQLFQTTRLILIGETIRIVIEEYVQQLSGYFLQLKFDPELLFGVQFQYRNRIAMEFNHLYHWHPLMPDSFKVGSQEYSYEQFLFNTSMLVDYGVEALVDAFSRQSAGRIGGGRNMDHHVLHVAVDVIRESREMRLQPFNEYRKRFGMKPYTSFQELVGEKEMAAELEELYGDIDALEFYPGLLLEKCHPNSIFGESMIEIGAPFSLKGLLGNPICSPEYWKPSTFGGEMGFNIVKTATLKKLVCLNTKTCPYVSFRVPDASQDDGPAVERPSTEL
Summary of the method: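 Male rhesus monkeys (7.5–12.8 kg) received an i.v. bolus of radioligand (212 ± 37 MBq; 114 ± 74 GBq/μmol) over 1 min. A baseline scan was followed more than 3 h later by a blocking scan, with inhibitor given i.v. minutes before radioligand. Scans were corrected for attenuation and scatter, and frames ran from 30 s to 10 min. Whole-brain (gray matter) time–activity curves were expressed as SUV.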

[6] = biological target: T1, COX-1; assay: kinetic modeling of PET data; format: in vivo, rhesus monkey; conditions: for reduction of [11C]PS13 brain regional VT values by preadministration: KTP-Me 3 mg/kg, MC1 0.3 mg/kg i.v.; for VND of [11C]PS13 (x-axis intercept of Lassen plot), by blocker experiment: PS13 1 mg/kg or KTP-Me 3 mg/kg as blocker
Summary of the method: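 Each baseline scan was followed >3 h later by a blocking scan, with blocker given as an i.v. bolus 5–10 min before radioligand. Femoral arterial samples were taken every 15 s to 120 s, then at 3–120 min, and parent radioligand was measured by reversed-phase radio-HPLC. VT was estimated by voxel-level Logan analysis, uncorrected for blood volume, with identifiability as % SE. A Lassen plot of regional VT gave occupancy from its slope and VND from its x-intercept.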

[7] = plasma free fraction by ultrafiltration, monkey plasma; format: in vitro ADME
Summary of the method: (§1)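 Free fraction was measured in triplicate by ultrafiltration through membrane filters, with filtrate radioactivity read by γ-counting. Plasma was venous plasma from each monkey, or pooled human arterial plasma stored at −80 °C. The human plasma served as the standard for normalization across studies.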

[8] = baseline PET brain time-activity curves in rhesus monkey; format: in vivo, rhesus monkey (Macaca mulatta); conditions: for decline of whole-brain radioactivity from peak / radioactivity concentration in whole brain: at 85 min; for peak radioactivity concentration in whole brain / time of peak radioactivity concentration in whole brain: i.v. radioligand
Summary of the method: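 Male rhesus monkeys (7.5–12.8 kg) were given ketamine (10 mg/kg i.m.) and kept on 1.6% isoflurane, head in a stereotaxic frame, and imaged on a microPET Focus 220. Radioligand (212 ± 37 MBq) in saline-ethanol 90:10 was given as an i.v. bolus over 1 min. The 120 min acquisition was reconstructed by FORE/2D FBP with attenuation, scatter and decay correction and coregistered to an MRI template. Regional gray-matter curves were expressed as SUV.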

[9] = plasma free fraction by ultrafiltration, pooled human plasma; format: in vitro ADME; conditions: pooled (standard) human plasma
Summary of the method: as §1

[10] = log D by partition between n-octanol and sodium phosphate buffer; format: physicochemical; conditions: n-octanol / sodium phosphate buffer 0.15 M, pH 7.4
Summary of the method: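 Radioligand partitioned between n-octanol and 0.15 M sodium phosphate buffer, pH 7.4. Radioactivity in each phase counted by γ-counter. Buffer-phase radioactivity corrected for parent fraction by reversed-phase radio-HPLC on a C18 column.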

[11] = radioligand stability in monkey whole blood and plasma in vitro; format: in vitro ADME; conditions: monkey whole blood or plasma, 30 min, room temperature
Summary of the method: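 Formulated radioligand was incubated with monkey whole blood or plasma at room temperature for at least 30 min. Blood was lysed with water, and samples were deproteinized with acetonitrile and centrifuged at 10 000g. Supernatants were analysed by reversed-phase radio-HPLC, and precipitates were γ-counted for extraction efficiency. Stability was taken as the % unchanged radioligand divided by radiochemical purity.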

[12] = radiometabolite analysis of monkey plasma after i.v. radioligand; format: in vivo, rhesus monkey
[13] = cited from earlier work
[14] = test system: COX-1; conditions: cited from earlier work; remark: listed apart in the source
[15] = baseline of the paired experiment using KTP-Me
[16] = baseline of the paired experiments using PS13
[17] = baseline of the paired experiment with MC1

Molecule: COc1ccc(-c2nc(OC)nn2-c2ccc(OC)cc2)cc1 [[^11C]PS1]
IC50 [1]: 4.6 ± 1.3 nM | IC50 [2]: > 1000 nM | IC50 [3]: > 1000 nM | IC50 ([4]; read-out: IC50 COX-1 human): 5 ± 5.2 nM

Molecule: C[C@H](C(=O)O)c1cccc(C(=O)c2ccccc2)c1 [KTP, (S)-ketoprofen, reference compound]
IC50 [1]: 1 nM | IC50 [2]: 400 nM | IC50 ([4]; read-out: IC50 COX-1 human): 20 nM | IC50 ([4]; read-out: IC50 for inhibiting human COX-1): 47 nM

Molecule: COc1cc(NCc2cccs2)nc(-c2ccc(S(C)(=O)=O)cc2)n1 [MC1, 6-methoxy-2-(4-(methylsulfonyl)phenyl)-N-(thiophen-2-ylmethyl)pyrimidin-4-amine, reference compound]
fold lower potency for inhibiting COX-1 than COX-2 ([1]; monkey): > 1000 fold | time of peak brain radioactivity of [11C]PS13 after administration of blocker ([5]; MC1 0.3 mg/kg i.v.): 3.5 min | peak whole-brain radioactivity of [11C]PS13 after administration of blocker [5]: 4.86 SUV | reduction of [11C]PS13 brain regional VT values by preadministration ([6]; PS13 1 mg/kg): no effect | fold lower potency for inhibiting COX-1 than COX-2 ([4]; human): > 1000 fold

Molecule: [^11C]-Ketoprofen [[^11C]KTP]
brain penetrance [13]: poorly brain-penetrant

Molecule: COC(=O)[C@@H](C)c1cccc(C(=O)c2ccccc2)c1 [KTP-Me, (S)-ketoprofen methyl ester, reference compound]
whole-brain radioactivity of [11C]PS13 after administration of blocker [5]: 1.09 SUV | peak whole-brain radioactivity of [11C]PS13 after administration of blocker [5]: 4.14 SUV | VND of [11C]PS13 (x-axis intercept of Lassen plot), by blocker experiment [6]: 1.8 mL/cm^3 | COX-1 occupancy (slope of Lassen plot) ([6]; PS13 1 mg/kg, KTP-Me 3 mg/kg i.v., radioligand [11C]PS13): 72 ± 4%

Molecule: C[C@@H](C(=O)O)c1cccc(C(=O)c2ccccc2)c1 (single isomer, unassigned) [R-enantiomer of KTP]
potency for inhibiting COX-1 [14]: negligible potency

Molecule: COc1ccc(-c2nc(OCF)nn2-c2ccc(OC)cc2)cc1 [[^2H2,^18F]PS2]
IC50 [1]: 3.6 ± 1 nM | IC50 [2]: > 1000 nM | IC50 ([4]; read-out: IC50 COX-1 human): 4 ± 2 nM

Continued, values first:

monkey fP (n = 3) [7]: 0.039 ± 0.001 | decline of whole-brain radioactivity from peak [8]: 74% | radioactivity concentration in whole brain [8]: 1.05 SUV | peak radioactivity concentration in whole brain ([8]; rhesus monkey): 4.11 SUV | time of peak radioactivity concentration in whole brain ([8]; rhesus monkey): 7 min | radioactivity in skull on brain image (radiodefluorination) ([8]; rhesus monkey): uptake of radioactivity in skull | human fP (n = 3) [9]: 0.021 ± 0.000 | log D (n = 6) [10]: 3.26 ± 0.01 | radiochemical stability [11]: > 99% | radioactivity in plasma that was parent radioligand ([12]; by about 25 min after i.v. injection): 50%
Molecule: [2H]C([2H])([18F])Oc1nc(-c2ccc(OC)cc2)n(-c2ccc(OC)cc2)n1 [[^2H2,^18F]PS2]

monkey fP (n = 3) [7]: 0.042 ± 0.001 | decline of whole-brain radioactivity from peak [8]: 85% | radioactivity concentration in whole brain [8]: 0.62 SUV | peak radioactivity concentration in whole brain ([8]; rhesus monkey): 4.26 SUV | time of peak radioactivity concentration in whole brain ([8]; rhesus monkey): 1.75 min | human fP (n = 3) [9]: 0.036 ± 0.001 | log D (n = 6) [10]: 3.29 ± 0.00 | radiochemical stability [11]: > 99%
Molecule: COc1ccc(-c2nc(O[11CH3])nn2-c2ccc(OC)cc2)cc1 [[^11C]PS1]

monkey fP (n = 3) [7]: 0.011 ± 0.001 | decline of whole-brain radioactivity from peak [8]: 54% | human fP (n = 3) [9]: 0.002 ± 0.000 | log D (n = 6) [10]: 4.26 ± 0.04 | decline of whole-brain radioactivity from peak [5, 15]: 43% | radioactivity in whole brain [5, 15]: 1.65 SUV | decline of whole-brain radioactivity from peak [5, 16]: 36% | radioactivity in whole brain [5, 16]: 1.88 SUV | peak radioactivity in whole brain [5, 15]: 2.90 SUV | peak uptake of radioactivity in brain [5, 17]: 3.73 SUV | time of peak uptake of radioactivity in brain [5, 17]: 3.5 min | peak radioactivity in whole brain [5, 16]: 2.92 SUV | radiochemical stability [11]: > 99% | identifiability (SE) of VT ([6]; all examined brain regions, Logan graphical analysis): 0.1–1.8% | radioactivity uptake in brain specifically bound to COX-1 ([6]; pharmacological preblock experiments, monkey): about 55% | radioactivity in plasma represented by each species ([12]; 90 min after i.v. injection of [11C]PS13, radio-HPLC): 48.9% | radioactivity in plasma represented by unchanged radioligand ([12]; at 90 min, baseline and self-block experiments): about 50%
Molecule: COc1ccc(-c2nc(OCC(F)(F)F)nn2-c2ccc(OC)cc2)cc1 [[^11C]PS13, [^11C]1,5-bis(4-methoxyphenyl)-3-(2,2,2-trifluoroethoxy)-1H-1,2,4-triazole]

whole-brain radioactivity of [11C]PS13 after administration of blocker [5]: 1.11 SUV | peak whole-brain radioactivity of [11C]PS13 after administration of blocker [5]: 3.60 SUV | VND of [11C]PS13 (x-axis intercept of Lassen plot), by blocker experiment [6]: 2.5 mL/cm^3 | reduction of [11C]PS13 brain regional VT values by preadministration ([6]; PS13 1 mg/kg): about 55% | receptor occupancy at 1 mg/kg ([6]; rhesus monkey, iv, read-out: COX-1 occupancy (slope of Lassen plot)): 87 ± 4%
Molecule: COc1ccc(-c2nc(OCC(F)(F)F)nn2-c2ccc(OC)cc2)cc1 [PS13, 1,5-bis(4-methoxyphenyl)-3-(2,2,2-trifluoroethoxy)-1H-1,2,4-triazole]

From PMC6371780 (ACS chemical neuroscience, 2018)
